In article PMC4351917 (Journal of medicinal chemistry, 2014):
Marks after values point to notes of the source that are not given here. Blank lines part the entries; values can stand above or below the compound they belong to.

How the values were obtained:
[1] = Lipophilicity by RP-HPLC retention factors; assay type: physicochemical; conditions: for log kw: 0.1% TFA water/MeOH, values extrapolated to 0% MeOH; for log k30: mobile phase containing 30% MeOH
[2] = tested on: A549 (nonsmall cell lung cancer); conditions: read-out: IC50, 96 h A549; MTT assay, exposure 96 h; cited from earlier work
[3] = Stability in aqueous media under physiologically relevant conditions; assay type: physicochemical; conditions: PBS (pH 7.4 and 6.0), 37 °C, 0.5 mM
Outline: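 Each complex (0.5 mM) was incubated at 37 °C for 24 h in water, PBS pH 7.4, PBS pH 6.0 and 0.05 M HCl (pH 1.5). Samples taken at 1 and 24 h were analysed by isocratic RP-HPLC on a C18 column at 25 °C, with 0.1% TFA water/MeOH adjusted for elution within 15 min and UV detection at 210 nm.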

CH1 (ovarian carcinoma) [4] = conditions: read-out: IC50, 96 h CH1; MTT assay, exposure 96 h; cited from earlier work
SW480 (colon carcinoma) [5] = conditions: read-out: IC50, 96 h SW480; MTT assay, exposure 96 h; cited from earlier work
[6] = Platinum concentration in mouse tissues and serum by ICP-MS; assay type: in vivo, Balb/c mice; conditions: for serum platinum level: CT-26 mice
CH1 (ovarian carcinoma) [7] = experiment: MTT cytotoxicity assay, CH1; assay type: cell-based, human; conditions: CH1 cells
Outline: (§1)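 Adherent cells grown in MEM with 10% FBS, pyruvate, NEAA and glutamine, without antibiotics. Seeded per well at 1.0 × 10³ for CH1 and 2.0 × 10³ for SW480, then settled for 24 h. Serial dilutions of test compound in medium were applied for 96 h continuous exposure at 37 °C. MTT was added for 4 h, formazan dissolved in DMSO, and read at 550 nm (ref 690 nm). IC₅₀ was interpolated from concentration–effect curves, ≥3 independent experiments in triplicate.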

SW480 (colon carcinoma) [8] = experiment: MTT cytotoxicity assay, SW480; assay type: cell-based, human; conditions: SW480 cells
Outline: as §1

[9] = General toxicity in the animal experiments; conditions: all in vivo experiments, 10-30 mg/kg i.p., mice
Outline: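 Test compound in water, given i.p. L1210 model: female DBA/2J × Balb/c SCID F1 mice, 1 × 10⁵ cells i.p. on day 0, dosed 10, 20, 30 mg/kg on days 1, 5, 9, with daily observation and body weight. CT-26 model: female Balb/c mice aged 6–8 weeks, 5 × 10⁵ cells s.c. into the flank, 30 mg/kg on days 4, 7, 11, 14, with daily distress checks.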

Aqueous solubility = assay type: physicochemical; conditions: water
[10] = tested on: L1210 murine leukemia cells; experiment: Antileukemic activity in vivo; design: species or system female DBA/2J × Balb/c SCID F1 mice; conditions: L1210 leukemia-bearing mice
[11] = Reduction by sodium ascorbate, RP-HPLC; assay type: physicochemical; conditions: 15-fold excess sodium ascorbate
[12] = 9 mg/kg i.v. days 4, 7, 11, 14, day 15
[13] = 30 mg/kg i.p. days 4, 7, 11, 14, day 15

- log kw [1]: 1.28 ± 0.01
- log k30 [1]: 0.28 ± 0.01
Compound: NCCN.O=C1[O][Pt]2([O]C(=O)C13CCC3)[O]C(=O)C1(CCC1)C(=O)[O]2 [1d, (OC-6-22)-Bis(1,1-cyclobutanedicarboxylato)ethane-1,2-diamineplatinum(IV)]

- log kw [1]: 1.63 ± 0.04
- log k30 [1]: 0.68 ± 0.01
Compound: CC(=O)[O][Pt]([NH2])([Cl])([Cl])([NH]C1CCCCC1)[O]C(C)=O [satraplatin, reference compound]

Compound: N.N.O=C([O-])C1(C(=O)[O-])CCC1.[Pt+2] [carboplatin, reference compound]
- log kw [1]: −0.36 ± 0.04^c
- log k30 [1]: −0.80 ± 0.01
- IC50 [2]: 91000 ± 10000 nM

Compound: CCN.CCN.O=C([O-])CC(=O)[O-].O=C([O-])CC(=O)[O-].[Pt+4] [2b, (OC-6-22)-Bis(ethylamine)bis(malonato)platinum(IV)]
- decomposition after 24 h of incubation in PBS solution [3]: < 10%

Compound: O=C1[O][Pt]2([NH][C@@H]3CCCC[C@H]3[NH]2)[O]C1=O [oxaliplatin, reference compound]
- IC50 (CH1 (ovarian carcinoma) [4]): 180 ± 10 nM
- IC50 (SW480 (colon carcinoma) [5]): 290 ± 50 nM
- serum platinum level ([6]; 9 mg/kg i.v. days 4, 7, 11, 14, 24 h after last application): ~ 0.3 μg/mL
- platinum in kidney [6, 12]: ~ 4.5 μg/g
- platinum in liver [6, 12]: ~ 2 μg/g
- IC50 [2]: 980 ± 210 nM

Compound: (OC-6-22)-((1R,2R)-Diaminocyclohexane)bis(malonato)-platinum(IV) [4b]
- times more potent than 1b (CH1 (ovarian carcinoma) [7]; versus 1b): 4 times
- times more potent than 2b (CH1 (ovarian carcinoma) [7]; versus 2b): 12 times
- potency relative to 3b (CH1 (ovarian carcinoma) [7]; versus 3b): twice as potent
- activity relative to 5b (CH1 (ovarian carcinoma) [7]; versus 5b): same activity
- times more active than 1b, 2b, and 3b (SW480 (colon carcinoma) [8]; versus 1b, 2b and 3b): at least 8 times
- times more active than 5b (SW480 (colon carcinoma) [8]; versus 5b): 6 times
- log kw [1]: −0.11 ± 0.01
- log k30 [1]: −0.65 ± 0.02
- tolerability / signs of toxicity (fatigue, weight loss) [9]: well-tolerated with no signs of toxicity
- serum platinum level ([6]; 30 mg/kg i.p. days 4, 7, 11, 14, 24 h after last application): ~ 3 μg/mL
- platinum in kidney [6, 13]: ~ 10.5 μg/g
- platinum in liver [6, 13]: ~ 15 μg/g
- platinum in lung [6, 13]: ~ 5 μg/g
- platinum in sciatic nerve [6, 13]: ~ 1.8 μg/g
- platinum in tumor tissue [6, 13]: ~ 5 μg/g
- serum platinum circulation compared to oxaliplatin-treated mice ([6]; 4b 30 mg/kg i.p. versus oxaliplatin 9 mg/kg i.v., 24 h after last application): 10 times
- aqueous solubility (Aqueous solubility): > 15 mM
- effect on survival ([10]; 10 mg/kg i.p. on days 1, 5, 9): no effect on the survival
- mice being cured ([10]; 30 mg/kg i.p. on days 1, 5, 9, n = 4): 3/4
- complex still in its native form ([11]; PBS pH 7.4, 37 °C, after 20 h): more than 90%
- complex intact ([11]; unbuffered water, 37 °C, after 24 h): ~ 95%
- decomposition after 24 h of incubation in PBS solution [3]: no decomposition products were observed
